The list is not random: actives were taken first. Their share in the collection is about 2.4%.
FID counter: displaces DNA intercalator in HCV helicase counter-screen. AID 1845. inhibition, % at 7.9 µM. DNA fluorescent intercalator displacement, fluorescence. hit rate 0.17% among 290,000; in the data active means inhibition above about 37%;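 further: 0% = vehicle and 100% = reference compound; higher means more ethidium bromide displaced from hairpin DNA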
TMEM16A inh: inhibitors of mouse TMEM16A calcium-activated chloride channel; AID 588511; hit rate 1.2% among 310,000; Q8BHY3; HEK293 TMEM16A/YFP iodide influx fluorescence, ionomycin; normalized B-score (activity score, 25-100; higher = stronger inhibition) at 10 µM;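 active means ratio plate-corrected score three or more library SD toward inhibition, starting fluorescence score within five deviations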;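 further: score derived from kinetic fluorescence span divided by baseline fluorescence per well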
Target sequence (Q8BHY3 whole entry, looked up): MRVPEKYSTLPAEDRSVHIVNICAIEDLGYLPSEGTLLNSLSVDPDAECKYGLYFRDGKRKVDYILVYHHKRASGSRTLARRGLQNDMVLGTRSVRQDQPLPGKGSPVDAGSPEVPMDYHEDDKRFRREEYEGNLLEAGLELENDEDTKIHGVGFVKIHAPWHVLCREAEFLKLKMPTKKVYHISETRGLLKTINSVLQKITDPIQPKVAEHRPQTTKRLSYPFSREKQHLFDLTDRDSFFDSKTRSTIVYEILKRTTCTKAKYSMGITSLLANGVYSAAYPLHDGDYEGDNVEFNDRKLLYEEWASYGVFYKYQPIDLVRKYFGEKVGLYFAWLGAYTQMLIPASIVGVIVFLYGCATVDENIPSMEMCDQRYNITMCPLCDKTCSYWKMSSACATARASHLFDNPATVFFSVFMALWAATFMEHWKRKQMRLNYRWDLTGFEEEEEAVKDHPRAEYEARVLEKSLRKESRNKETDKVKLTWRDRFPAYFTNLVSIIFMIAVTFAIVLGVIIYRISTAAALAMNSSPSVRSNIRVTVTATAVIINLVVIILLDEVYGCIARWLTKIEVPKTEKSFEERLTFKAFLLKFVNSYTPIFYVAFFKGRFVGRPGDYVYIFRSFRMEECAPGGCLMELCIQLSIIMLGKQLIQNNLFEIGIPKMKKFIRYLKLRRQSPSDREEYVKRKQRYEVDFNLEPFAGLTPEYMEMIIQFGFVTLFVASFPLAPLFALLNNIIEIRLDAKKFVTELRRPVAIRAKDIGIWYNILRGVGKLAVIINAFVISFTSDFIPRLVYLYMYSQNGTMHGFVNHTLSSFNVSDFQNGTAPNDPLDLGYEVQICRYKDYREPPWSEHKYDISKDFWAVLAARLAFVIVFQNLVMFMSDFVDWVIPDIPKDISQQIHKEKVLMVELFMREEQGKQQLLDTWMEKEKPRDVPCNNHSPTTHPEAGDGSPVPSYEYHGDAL
Apaf-1 inh: human Apaf-1 inhibition. inhibition, % at 20 µM. O14727. AID 489030. hit rate 0.71% among 330,000. reconstituted apoptosome caspase-3 activity, DEVD-Rh110 fluorescence; active means inhibition of at least 40% at 20 µM;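 further: plate controls were DMSO wells for no effect and DEVD-CHO caspase inhibitor wells for full effect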
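Assay system: Apoptosome proteins | Medium: pH 7.5 Hepes buffer with CHAPS, BSA, DTT | Also added: Cytochrome c and DEVD-Rh110 substrate | Times: 30 min plus 50 min, RT | Detection: Rhodamine 110 fluorescence at Ex 480/Em 540 nm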
UBC13 inh: inhibitors of human UBC13 polyubiquitin chain formation | P61088 | inhibition, % at 20 µM | TR-FRET | hit rate 0.47% among 330,000 | AID 485273; in the data active means inhibition above about 45%, passing the limit was not always enough
ANO1 activ: activates or potentiates the mouse TMEM16A chloride channel | Q8BHY3 | HEK293 TMEM16A/YFP-H148Q/I152L, iodide quench fluorescence; active compounds read low | B-score at 10 µM | hit rate 0.3% among 340,000 | AID 623877;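 active means fluorescence-ratio B-score plate-corrected deviation score at least 3 library SD below zero, with starting fluorescence score within 5 deviations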;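 further: channel opened by trigger with iodide after compound preincubation; score built on the fluorescence ratio of max minus min over baseline; more negative score means more quench and so TMEM16A activation or potentiation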
TMEM16A reconf: reconfirmed blocker of mouse TMEM16A calcium-activated chloride channel; shares compounds with TMEM16A inh; HEK293 TMEM16A/YFP-H148Q, iodide quench fluorescence; ionomycin added to raise cell calcium; inhibition, % at 10 µM; hit rate 39% among 2,300;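 active means mean duplicate percent inhibition, scaled so buffer wells are 0 and the reference blocker 100, over three buffer SD above buffer mean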
HEK293 Ca mobil: alters calcium mobilization in TMEM16A HEK293 cells, counter-screen; shares compounds with TMEM16A inh; TMEM16A/YFP HEK293, Fluo4 calcium mobilization; calcium response (% of ionomycin), % at 10 µM; hit rate 2% among 2,300; AID 652231;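 active means duplicate-averaged calcium signal over 20% of the ionomycin maximum, relative to buffer baseline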;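 further: each well's signal is peak minus trough fluorescence divided by its pre-addition baseline; 0% = buffer wells and 100% = ionomycin wells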
YFP-HEK293 quench: acts in parental YFP-HEK293 cells lacking TMEM16A, counter-screen; shares compounds with TMEM16A inh; iodide YFP quench, ionomycin; AID 652233; YFP ratio F(max-min)/F0 at 10 µM; 2,300 tested, under 10 active;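 active means yellow fluorescent protein signal ratio exceeding the buffer control mean by over 5 SD of those controls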;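 further: ratio is mean of duplicate wells from kinetic YFP trace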
ClC-1 inh: selectivity of TMEM16A inhibitors: inhibition of rat ClC-1 chloride channel; shares compounds with TMEM16A inh; CHO ClC-1-YFP, iodide influx fluorescence quench; iodide control reads 0, buffer control 100; ratio percent, % at 10 µM; 2,300 tested, under 10 active;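 active means duplicate-mean ratio percent above the mean of iodide-only control wells, which defines zero, plus 5 of their SD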;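 further: higher percent means stronger block of ClC-1 iodide influx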
* = called active by the depositor; i = inactive; x = not tested or not shown.

SMILES	FID counter	TMEM16A inh	Apaf-1 inh	UBC13 inh	ANO1 activ	TMEM16A reconf	HEK293 Ca mobil	YFP-HEK293 quench	ClC-1 inh
CC(C)C(NC(=O)c1ccc(Cl)cc1Cl)C(=O)NCCc1ccccn1 (stereo not drawn)	x	x	3.3	5.1	i	x	x	x	x
COc1ccc(NC(=O)Cc2ccc(Cl)c(Cl)c2)cn1	-9.5	i	-6.4	3.1	i	x	x	x	x
CC(C)(C)C(=O)Nc1cc(S(=O)(=O)Nc2ccc(Cl)cc2)ccc1Cl	-17.5	25*	-3.4	6.3	i	36.5%*	i	-1.37	-7.5
COCCNC(=O)C(c1ccc(C)o1)N(C(=O)Cn1nnc2ccccc21)c1ccccc1 (stereo not drawn)	-10.8	i	-9.7	7.7	i	x	x	x	x
CCc1ccc(CN(C)C(=O)c2cc(COc3ccc(OC)cc3Cl)on2)nc1	-43.8	i	19.6	0.1	i	x	x	x	x
CC(Nc1nc(-c2ccc(F)cc2)cs1)c1nc2cc(C(F)(F)F)ccc2n1CCOCCO (stereo not drawn)	x	i	13.9	18.2	i	x	x	x	x
COc1cc(C2c3c(oc4ccccc4c3=O)C(=O)N2Cc2ccco2)ccc1O (stereo not drawn)	-0.5	25*	-1.9	5.0	i	i	i	-0.898	-3.5
CSc1ccccc1C(=O)NCC1CCCO1 (stereo not drawn)	-3.4	100*	-17.2	9.6	i	i	i	-0.987	-11.5
c1ccc(C(Cc2nc(-c3ccncc3)no2)c2ccccc2)cc1	-28.3	100*	8.2	0.5	i	24.0%*	i	-0.993	-19.5
COc1ccccc1/C=C\C(=O)NCC(=O)N/N=C/c1ccc(O)cc1O	0.9	i	-21.9	5.7	i	x	x	x	x
COc1ccc(NS(=O)(=O)c2cc3c(cc2C)N(C)CCO3)cc1	-18.2	i	4.5	2.5	i	x	x	x	x
CCN(CC)S(=O)(=O)c1cc(C(=O)OCC(=O)Nc2cccc(S(=O)(=O)N(C)C)c2)ccc1F	-7.6	25*	-6.4	6.9	i	i	i	-1.07	5.0
CC(C(=O)N1CCN(c2ccccc2)CC1)N1C(=O)C2CC=CCC2C1=O (stereo not drawn)	-8.8	25*	-2.9	1.3	i	i	i	-1.01	-15.0
COc1ccccc1/C=C(/C(=O)OCC(=O)Nc1cc(C)ccc1C)c1ccccc1	-8.6	i	9.8	-6.4	i	x	x	x	x
COc1cccc(NS(=O)(=O)c2ccc(C)c(C(=O)N3CCCCC3)c2)c1	-41.5	i	-5.7	5.0	i	x	x	x	x
N#CC(c1ccccc1)c1ccc2c(C(F)(F)F)cc(C(F)(F)F)nc2n1 (stereo not drawn)	1.1	100*	1.6	-51.4	i	42.5%*	i	-0.845	15.5
CCOC(=O)N1CCC(N2Cc3cccc(C(=O)NCC4CCN(CC(C)C)C4)c3C2=O)CC1 (stereo not drawn)	2.7	100*	15.5	2.5	i	i	i	-1.29	-6.0
N#Cc1c(N)n(-c2ccc(O)cc2)c2nc3ccccc3nc12	-6.0	i	7.4	-8.0	i	x	x	x	x
CCc1cc(=S)n2c([nH]c3ccccc32)c1C#N	-0.9	100*	17.2	-23.2	i	26.0%*	i	-0.883	-22.5
COc1ccc(CNC(=O)CN(Cc2ccco2)C(=O)CCC(=O)Nc2ccccn2)cc1	-30.9	i	9.4	-0.8	i	x	x	x	x
Cc1ccc(C(=O)Nc2ncc([N+](=O)[O-])s2)cc1	9.4	25*	x	x	i	50.5%*	i	-0.98	-27.0
Cc1cc(C(=O)NC(C)C2CCCO2)no1 (stereo not drawn)	0.3	i	5.6	-5.1	i	x	x	x	x
NC(=O)CSc1nnc(Cn2c(=O)sc3ccccc32)n1-c1cccc(Cl)c1	-18.8	25*	-3.4	-10.6	i	i	i	-1.26	-5.5
O=C(Nc1nnc(C(F)(F)F)s1)C1COc2ccccc2O1 (stereo not drawn)	-4.8	100*	-3.2	-2.8	i	29.5%*	i	-1.07	-17.0
Cc1cccc(N2CCN(C(=O)CSCc3c(C)noc3C)CC2)c1C	-34.4	100*	14.8	1.1	i	42.5%*	i	-0.848	-18.5
SMILES	FID counter	TMEM16A inh	Apaf-1 inh	UBC13 inh	ANO1 activ	TMEM16A reconf	HEK293 Ca mobil	YFP-HEK293 quench	ClC-1 inh
CC(OC(=O)c1ccccc1Nc1ccc(SC(F)F)cc1)C(N)=O (stereo not drawn)	-17.5	25*	-1.5	1.4	i	i	i	-0.897	-9.5
Cc1ccc(C(=O)CSc2nc(C(C)C)nc3ccccc23)cc1	-14.1	100*	26.1	19.4	i	i	i	-0.967	-13.0
O=C(Nc1ccc2c(c1)C(=O)N(CC1CCCO1)C2=O)c1ccc(Cl)c(Cl)c1 (stereo not drawn)	-1.9	100*	-0.3	-0.5	i	51.5%*	i	-0.889	-26.0
Cc1ccc(S(=O)(=O)Nc2nc3ccccc3nc2NCc2ccco2)cc1C	-28.5	100*	17.7	-17.5	i	i	i	-0.975	-15.0
Cc1onc(-c2ccccc2)c1C(=O)NNC(=O)c1ccccc1	x	x	3.3	1.9	i	x	x	x	x
CCc1ccccc1NC(=S)N(CCOC)C(C)c1ccco1 (stereo not drawn)	-2.4	i	-13.2	-1.3	i	x	x	x	x
COc1ccc(C(=O)NCCCCc2ccccc2)cc1	x	i	-1.2	4.1	i	x	x	x	x
CCC(Sc1nc(C)cc(=O)[nH]1)C(=O)Nc1nc(-c2ccccc2)cs1 (stereo not drawn)	-2.1	25*	-5.2	14.1	i	43.0%*	i	-1.06	-10.0
CC1CC(C)CN(C(=O)/C(=C\c2ccccc2)c2ccccc2)C1 (stereo not drawn)	-30.3	i	14.3	4.5	i	x	x	x	x
O=C(Nc1nnc(-c2ccccc2Cl)o1)c1nc2ccccc2s1	-35.8	100*	8.9	-33.8	i	i	i	-1.06	-15.5
S=C(Nc1cccc(Cl)c1)Nc1cccc2cnccc12	8.9	i	x	x	i	x	x	x	x
CCOC(=O)N1CCC(NC(=O)C(CC(C)C)NC(=O)C2CCC(C)CC2)CC1 (stereo not drawn)	-28.9	100*	19.4	-8.3	i	i	i	-1.1	-2.0
CN(CC(CC(=O)Nc1nncs1)c1ccccc1)S(=O)(=O)c1ccc(Br)cc1 (stereo not drawn)	-27.3	100*	9.8	6.9	i	i	i	-0.961	-11.5
Cc1c(Cl)cnc(NC(=O)CSc2nnnn2C)c1Cl	x	x	3.1	-7.9	i	x	x	x	x
CN1CCN(C(=O)c2ccc(CSc3ccc(Cl)cc3)cc2)CC1	5.7	i	-2.7	7.4	i	x	x	x	x

Source: PubChem (several laboratories)
